Test [1] deals with Cannabinoid receptor 2 (Mus musculus, UniProt P47936). The test is described as follows: Displacement of [3H]CP-55940 from CB2 receptor in DBA/J2 mouse spleen. Put shortly:
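Membranes (40-60 µg protein) from mouse brain minus cerebellum (CB1) or spleen (CB2), incubated 1 h at 30 °C with 0.5 nM [3H]CP-55,940 in TME buffer (pH 7.4) with 5 mg/mL BSA. GF/C filtration, scintillation counting. IC50 by nonlinear fit, converted to Ki by Cheng-Prusoff; at least three membrane preparations.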

The target in test [2] is Cannabinoid receptor (Mus musculus) (UniProt P47746+P47936). The test is described as follows: Selectivity for DBA/J2 mouse CB2 receptor over CB1 receptor. In kind it is protein assay.
Cannabinoid receptor (Mus musculus), sequence (P47746 whole entry, looked up): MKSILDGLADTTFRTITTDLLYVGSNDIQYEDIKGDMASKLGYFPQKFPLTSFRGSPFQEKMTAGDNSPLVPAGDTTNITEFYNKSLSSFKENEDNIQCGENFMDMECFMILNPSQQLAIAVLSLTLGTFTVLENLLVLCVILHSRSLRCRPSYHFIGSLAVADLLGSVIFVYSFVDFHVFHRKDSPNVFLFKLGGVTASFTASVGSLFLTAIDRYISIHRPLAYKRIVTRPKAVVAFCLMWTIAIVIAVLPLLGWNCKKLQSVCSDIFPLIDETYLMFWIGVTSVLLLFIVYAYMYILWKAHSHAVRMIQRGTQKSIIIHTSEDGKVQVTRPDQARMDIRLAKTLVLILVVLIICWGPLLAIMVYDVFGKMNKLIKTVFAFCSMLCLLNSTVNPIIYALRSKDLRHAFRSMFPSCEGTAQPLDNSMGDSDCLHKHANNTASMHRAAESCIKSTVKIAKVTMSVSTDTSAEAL
Cannabinoid receptor (Mus musculus), sequence (P47936 whole entry, looked up): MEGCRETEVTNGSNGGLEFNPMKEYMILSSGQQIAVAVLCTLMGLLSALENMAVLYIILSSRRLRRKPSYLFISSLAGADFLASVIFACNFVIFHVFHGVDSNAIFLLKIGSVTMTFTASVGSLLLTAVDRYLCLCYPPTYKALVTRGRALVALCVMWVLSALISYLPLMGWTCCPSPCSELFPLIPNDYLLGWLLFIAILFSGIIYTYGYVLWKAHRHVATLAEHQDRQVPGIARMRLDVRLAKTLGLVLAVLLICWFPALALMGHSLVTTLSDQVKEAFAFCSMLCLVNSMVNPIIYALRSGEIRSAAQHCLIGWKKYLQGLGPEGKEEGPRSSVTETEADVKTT
Test [3] concerns the target T1, Cannabinoid receptor 1 (Mus musculus, UniProt P47746). The experiment in a line: Displacement of [3H]CP-55940 from CB1 receptor in DBA/J2 mouse brain. The format is tissue-based. Background: Loss of bound radioactivity is the signal in a displacement assay; it reports binding, not function.
The target of test [4] is Cannabinoid receptor 1 (Mus musculus) (UniProt P47746). The test is described as follows: Activity at CB1 receptor assessed as stimulation of [35S]GTP-gamma-S binding in DBA/J2 mouse brain relative to control. In kind it is functional. Put shortly:
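Mouse brain (minus cerebellum) P2 membranes, 5-10 µg protein, incubated 60 min at 30 °C in 50 mM Tris-HCl, 3 mM MgCl2, 0.2 mM EGTA, 100 mM NaCl, pH 7.4, 0.1% BSA, with 0.05 nM [35S]GTPγS, 30 µM GDP, compound 1-5000 nM. Filtration, scintillation counting. Nonspecific binding with 10 µM GTPγS. Stimulation as % above basal. EC50/Emax by nonlinear regression; at least four experiments in duplicate.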

Test [5] shares this target. The test is described as follows: (§1) Activity at CB1 receptor assessed as stimulation of [35S]GTP-gamma-S binding in DBA/J2 mouse brain. In kind it is functional. The conditions noted are these: filed as agonist.
In test [6] the target is T1, Cannabinoid receptor 1. Described as §1. In kind it is functional.
The target of test [7] is Cannabinoid receptor 2 (Homo sapiens) (UniProt P34972). The test is described as follows: Activity at CB2 receptor assessed as reduction in CD203c expression in activated human basophil. In kind it is functional. Put shortly: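 Human basophil-rich leukocytes from donor blood buffy coats via Ficoll-Paque. Cells pretreated with compound 1 nM to 1 µM for 30 min at 37 °C, then stimulated with anti-IgE 1 µg/mL for 30 min at 37 °C. CD203c (PE) read by flow cytometry on IgE-FITC-gated basophils. Antagonist check: SR 144528 or AM251 100 nM preincubated 30 min. Six experiments in triplicate.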
Cannabinoid receptor 2 (Homo sapiens), sequence (P34972 whole entry): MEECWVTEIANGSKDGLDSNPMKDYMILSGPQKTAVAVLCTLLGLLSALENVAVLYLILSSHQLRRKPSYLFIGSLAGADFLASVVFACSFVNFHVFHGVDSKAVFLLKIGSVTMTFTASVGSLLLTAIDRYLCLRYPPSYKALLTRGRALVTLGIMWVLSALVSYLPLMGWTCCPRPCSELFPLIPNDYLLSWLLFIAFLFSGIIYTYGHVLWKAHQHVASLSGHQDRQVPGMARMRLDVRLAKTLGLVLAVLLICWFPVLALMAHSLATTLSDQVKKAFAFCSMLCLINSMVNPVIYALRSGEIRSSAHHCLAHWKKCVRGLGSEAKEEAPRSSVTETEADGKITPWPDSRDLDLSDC

SMILES strings stand for the structures. The source made the active and inactive calls. The calls are words filed in the database; no cut-off is given here.

By Ki is commonly meant the dissociation constant of the complex between target and ligand, obtained from inhibition or displacement. A higher Ki goes with weaker binding. The Emax is the greatest response seen or fitted, relative to the assay's reference. As a reminder, the EC50 is the concentration giving half of the maximal effect.

Cannabinoid receptor 1 (Mus musculus), sequence (P47746 whole entry): as the sequence (P47746 whole entry, looked up) above
T1 sequence (P47746 whole entry): as the sequence (P47746 whole entry, looked up) above
Cannabinoid receptor 2, sequence (P47936 whole entry): as the sequence (P47936 whole entry, looked up) above

`COc1ccc(Cn2cc(C(=O)NC3CCCCC3)c(=O)c3ccc(C)nc32)cc1`: the Ki is 35.8 nM in test [1] and over 1000 nM in test [3]. In addition, the Ratio Ki in test [2] was over 28.

For `Cc1ccc2c(=O)c(C(=O)NC3CCCCCC3)cn(Cc3ccccc3F)c2n1`, the Ki in test [1] is 13.4 nM; in test [3], 149 nM. In test [2], the Ratio Ki was 11.

For the compound `O=C(NC1CCCCC1)c1cn(CCN2CCOCC2)c2cc(Cl)ccc2c1=O`, the values for the Ki in test [1] and in test [3] were 3.3 nM and over 1000 nM, respectively. Moreover, the Ratio Ki in test [2] is over 303.

As for `Cc1ccc2c(n1)N(Cc1ccccc1F)CC(C(=O)NC1CCCCC1)C2O` (stereo not given), the Ki in test [1] and in test [3] was over 1000 nM each time.

Take `Cc1ccc2c(=O)c(C(=O)NC3CCCCCC3)cn(Cc3ccc(F)cc3)c2n1`: the Ki is 1 nM in test [1] and 4.3 nM in test [3]. Besides, in test [2], the Ratio Ki is 4.3.

Consider `Cc1ccc2c(=O)c(C(=O)NC3CCCCC3)cn(Cc3ccccc3)c2n1`, for which the values for the Ki in test [1] and in test [3] were 10 nM and 127 nM, respectively. Besides, in test [2], the Ratio Ki is 13.

With `CC1CCC(NC(=O)c2cn(CCN3CCOCC3)c3nc(Cl)ccc3c2=O)CC1` (stereo not given), the figures for the Ki in test [1] and in test [3] were 40.5 nM and over 1000 nM, respectively. Also, in test [2], the Ratio Ki is over 25.

On to `Cc1ccc2c(=O)c(C(=O)NC3CCCCC3)cn(CCN3CCN(c4ccccc4)CC3)c2n1`, for which the Ki in test [1] and in test [3] was over 1000 nM each time.

Regarding `Cc1ccc2c(=O)c(C(=O)NC3CCC(C)CC3)cn(Cc3ccccc3F)c2n1` (stereo not given), in test [4], the Emax amounted to 161%. In addition, the Ki in test [1] worked out at 8.4 nM; in test [3] it was 37.5 nM. Moreover, the Ratio Ki in test [2] came to 4. The Activity result in test [5] is “Agonist”. In addition, in test [6], the EC50 is 138 nM.

As to `Cc1ccc2c(=O)c(C(=O)NC3CCCC3)cn(CCN3CCOCC3)c2n1`, the Ki in test [1] was 50 nM; in test [3] it was over 1000 nM. For the same compound, in test [2], the Ratio Ki was over 20. The result in test [7] was Active.

For the compound `Cc1c(C(=O)c2cccc3ccccc23)c2cccc3c2n1[C@H](CN1CCOCC1)CO3`, in test [4], the Emax stood at 187%.

As to `O=C(NC1CCCCC1)c1cn(CCN2CCOCC2)c2ncccc2c1=O`, the values for the Ki in test [1] and in test [3] were 67.2 nM and over 1000 nM, respectively. Moreover, the Ratio Ki in test [2] is over 15.

With `O=C(NC1CCCCC1)c1cn(Cc2ccccc2)c2ncccc2c1=O`, the inhibition constant Ki in test [1] is 48.6 nM; in test [3], over 1000 nM. Moreover, in test [2], the Ratio Ki was over 21.

Consider `O=C(NC1CCCCC1)c1cn(Cc2ccc(F)cc2)c2ncccc2c1=O`, for which the Ki in test [1] is 13 nM; in test [3], 384 nM. Moreover, the Ratio Ki in test [2] is 29.

Consider `O=C(NC1CCCCC1)c1cn(Cc2ccccc2)c2nc(Cl)ccc2c1=O`, for which the values for the Ki in test [1] and in test [3] were 24.6 nM and 464 nM, respectively. The Ratio Ki in test [2] came out at 19.

As for `CCCC(C)(C)c1ccc2c(c1)OC(C)(C)[C@@H]1CC=C(C)C[C@@H]21`, the Ki was found to be 65 nM in test [1] and 458 nM in test [3]. Also, the Ratio Ki in test [2] was found to be 7.

Take `Cc1ccc2c(=O)c(C(=O)NC3CCCCCC3)cn(Cc3ccccc3)c2n1`: the Ki in test [1] is 5.1 nM; in test [3], 143 nM. Moreover, the Ratio Ki in test [2] is 28.

As for `Cc1ccc2c(=O)c(C(=O)NC3CCC(C)CC3)cn(Cc3ccc(F)cc3)c2n1` (stereo not given), in test [4], the Emax is 172%. Besides, the Ki in test [1] was 1.4 nM; in test [3] it was 8.7 nM. The Ratio Ki in test [2] worked out at 6. Further, in test [5], the Activity entry is “Agonist”. Also, the EC50 in test [6] came to 27 nM.

For the compound `Cc1ccc2c(=O)c(C(=O)NC3CCCCC3)cn(CCc3ccccc3)c2n1`, the values for the inhibitory constant (Ki) in test [1] and in test [3] were 16.3 nM and over 1000 nM, respectively. In test [2], the Ratio Ki was over 62.

As for `Cc1ccc2c(n1)N(Cc1ccccc1)CC(C(=O)NC1CCCCC1)C2O` (stereo not given), the inhibition constant Ki in test [1] and in test [3] was over 1000 nM in each case.

For `O=C(NC1CCCCC1)c1cn(Cc2ccc(F)cc2)c2nc(Cl)ccc2c1=O`, the figures for the Ki in test [1] and in test [3] were 21.4 nM and 495 nM, respectively. Besides, in test [2], the Ratio Ki was found to be 23.

On to `Cc1ccc2c(n1)N(CCN1CCOCC1)CC(C(=O)NC1CCC(C)CC1)C2O` (stereo not given), for which the Ki in test [1] and in test [3] was over 1000 nM in each case.

`O=C(NC1CCCCC1)c1cn(Cc2ccccc2F)c2nc(Cl)ccc2c1=O` registered a Ki in test [1] of 18.1 nM.

For the compound `CCCCC/C=C\C/C=C\C/C=C\C/C=C\CCCC(=O)NCCCl`, the Ki worked out at 121 nM in test [1] and 3.9 nM in test [3]. The Ratio Ki in test [2] came to 0.03.

Regarding `O=C(NC1CCCCC1)c1cn(Cc2ccccc2)c2ccccc2c1=O`, the Ki in test [1] is 4.8 nM; in test [3], over 1000 nM. Moreover, the Ratio Ki in test [2] was over 210. For the same compound, in test [7], the result was Active.

Values taken from ChEMBL document CHEMBL1137375, “Design, synthesis, and biological evaluation of new 1,8-naphthyridin-4(1H)-on-3-carboxamide and quinolin-4(1H)-on-3-carboxamide derivatives as CB2 selective agonists” (J Med Chem, 2006).
